Experimental data as given in ChEMBL document CHEMBL3132813, “Exploring novel strategies for AIDS protozoal pathogens: α-helix mimetics targeting a key allosteric protein-protein interaction in C. hominis TS-DHFR” (Medchemcomm, 2013).

Tests used:
[1] = system: Cryptosporidium hominis; experiment: Inhibition of DHFR activity of Cryptosporidium hominis thymidylate synthase-dihydrofolate reductase beta face mutant by steady state kinetic assay relative wild type TS-DHFR
Outline: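 Bifunctional TS–DHFR enzymes (wild type and crossover-helix mutants) were over-expressed in E. coli BL21 and purified. DHFR activity was followed at 340 nm by steady-state spectroscopy. Enzyme and substrates were preincubated with mimetic for 30 min before starting the reaction. Rates were normalized to a matched DMSO blank. Enzyme and ligand concentrations were the same for each target, and IC50 was given as mean ± SD.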

[2] = Inhibition of DHFR activity of Cryptosporidium hominis thymidylate synthase-dihydrofolate reductase beta face mutant by steady state kinetic assay
Outline: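 Recombinant bifunctional TS–DHFR, Beta Face crossover-helix mutant, expressed in E. coli BL21. DHFR reaction was followed spectroscopically at 340 nm under steady-state conditions. Helix mimetic was added from a DMSO stock and preincubated with enzyme and substrates for 30 minutes before the reaction was started. Rates were normalized to a matched DMSO blank and fit as dose–response to give the IC50, reported as mean ± SD.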

[3] = biological target: T1, Dihydrofolate reductase (Homo sapiens, UniProt P00374); experiment: Inhibition of human DHFR
T1 sequence (P00374 whole entry): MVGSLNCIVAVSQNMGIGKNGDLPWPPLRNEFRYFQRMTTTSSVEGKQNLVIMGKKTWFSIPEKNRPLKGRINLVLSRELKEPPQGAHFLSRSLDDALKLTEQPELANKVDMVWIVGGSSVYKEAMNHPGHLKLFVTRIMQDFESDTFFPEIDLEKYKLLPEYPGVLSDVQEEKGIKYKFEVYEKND
Outline: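 Steady-state spectrophotometric assay at 340 nm, run separately for DHFR and TS reactions. Compound preincubated 30 min with enzyme and substrates before starting the reaction. Identical enzyme and ligand concentrations for all targets. DMSO-matched blank; rates normalized to it. IC50 as mean ± standard deviation.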

Q: Which results are given for `CC(C)CN(C(=O)Nc1ccc(CCC(=O)O)cc1Cc1ccccc1)C(=O)c1ccc(OCC(=O)O)c(Cc2ccccc2)c1`?
A: Ratio IC50 [1]: 10; IC50 [2]: 18 µM; IC50 [3]: > 1000 µM
